Laboratory results taken from ChEMBL document CHEMBL5029200, “Imidazoline- and Benzamidine-Based Trypanosome Alternative Oxidase Inhibitors: Synthesis and Structure-Activity Relationship Studies” (ACS Med Chem Lett, 2022).

How the values were obtained:
[1] = Selectivity index, ratio of CC50 for HEK293 cells to EC50 for antitrypanosomal activity against bloodstream form trypomastigotes of wild type Trypanosoma brucei brucei Lister 427; format: toxicity; conditions: human, read-out: Selectivity Index
Procedure, shortened: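 Selectivity index = CC50 in HEK cells divided by EC50 against wild-type Lister 427. HEK cytotoxicity by resazurin assay. […] Both values from sigmoidal variable-slope nonlinear regression. n = 3.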

[2] = tested on: Trypanosoma brucei brucei; assay: Inhibition of recombinant Trypanosoma brucei brucei delta MTS TAO using ubiquinol as substrate measured at 40 uM after 2 mins by UV-vis spectrophotometry
[3] = tested on: Trypanosoma brucei brucei; assay: Antitrypanosomal activity against bloodstream form trypomastigotes of wild type Trypanosoma brucei brucei Lister 427 assessed as reduction in parasite viability by resazurin-based assay; format: functional, organism-based
Procedure, shortened: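 Monomorphic bloodstream-form trypanosomes grown in complete HMI-9 with 10% fetal bovine serum. Resazurin viability assay using 23 doubling dilutions of each compound, starting at 100 μM. EC50 obtained by nonlinear regression fitted to a variable-slope sigmoid. n = 3.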

[4] = tested on: Trypanosoma brucei brucei; assay: Inhibition of recombinant Trypanosoma brucei brucei delta MTS TAO using ubiquinol as substrate measured at 40 uM after 2 mins by UV-vis spectrophotometry
[5] = Inhibition of recombinant Trypanosoma brucei brucei delta MTS TAO using ubiquinol as substrate measured after 2 mins by UV-vis spectrophotometry

Cc1cc(O)cc(O)c1C(=O)NCCCCCCCCCCCCCCOc1ccc(C(=N)NO)cc1
selectivity ratio [1]: 6.9

C/C(=C\Cc1c(O)c(Cl)c(C)c(C=O)c1O)CC/C=C(\C)[C@@H]1CC(=O)C(C)(C)O1
inhibition [2]: 100%

Cc1cc(O)cc(O)c1C(=O)NCCCCCCOc1ccc(C#N)cc1
selectivity ratio [1]: 6.6

Cc1cc(O)cc(O)c1C(=O)NCCCCCCCCCCCCOc1ccc(C2=NCCN2)cc1
EC50 [3]: 1700 nM

Cc1cc(O)cc(O)c1C(=O)NCCCOc1ccc(C(=N)N)cc1
inhibition [4]: 48%
IC50 [5]: > 40000 nM

Cc1cc(O)cc(O)c1C(=O)NCCCCCCCCCCCCCCOc1ccc(C(=N)N)cc1
selectivity ratio [1]: 10.7
